Measured values as given in BindingDB's records for doi:10.1021/jm00077a002 (Merck Research Laboratories, 1994).

Legend:
[1] = molecular target: T1, Oxytocin receptor (Rattus norvegicus, UniProt P70536); assay: Inhibition of radioligand [3H]oxytocin binding at the oxytocin (OT) receptor in rat uterine tissue
T1 sequence (P70536 whole entry): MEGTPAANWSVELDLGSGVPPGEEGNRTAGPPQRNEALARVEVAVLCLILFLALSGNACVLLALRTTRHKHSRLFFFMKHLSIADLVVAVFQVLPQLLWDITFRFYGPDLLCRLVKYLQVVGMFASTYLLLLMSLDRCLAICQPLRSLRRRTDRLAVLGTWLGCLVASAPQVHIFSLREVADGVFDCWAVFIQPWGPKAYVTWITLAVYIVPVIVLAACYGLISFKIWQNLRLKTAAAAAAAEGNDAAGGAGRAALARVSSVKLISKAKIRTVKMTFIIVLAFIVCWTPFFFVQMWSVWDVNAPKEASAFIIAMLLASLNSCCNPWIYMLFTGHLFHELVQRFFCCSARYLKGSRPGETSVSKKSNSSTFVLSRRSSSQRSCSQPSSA
Outline: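 Uteri taken from rats given diethylstilbestrol dipropionate (0.3 mg/kg ip, 18–24 h before), crude membranes. 1 nM [3H]OT (30–60 Ci/mmol), equilibrium 60 min at 22 °C in 50 mM Tris-HCl, 5 mM MgCl2, 0.1% BSA, pH 7.4. Nonspecific binding with 1 mM unlabeled OT. Filtered on glass fiber. Initial single-concentration screen, then IC50 from seven concentrations by linear regression.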

[2] = molecular target: T2, Vasopressin V1a/V1b receptor (Rattus norvegicus, UniProt P30560+P48974); assay: (§1) Inhibition of radioligand [3H]AVP binding to the vasopressin V1 receptor in rat liver tissue
T2 sequence (P30560 whole entry): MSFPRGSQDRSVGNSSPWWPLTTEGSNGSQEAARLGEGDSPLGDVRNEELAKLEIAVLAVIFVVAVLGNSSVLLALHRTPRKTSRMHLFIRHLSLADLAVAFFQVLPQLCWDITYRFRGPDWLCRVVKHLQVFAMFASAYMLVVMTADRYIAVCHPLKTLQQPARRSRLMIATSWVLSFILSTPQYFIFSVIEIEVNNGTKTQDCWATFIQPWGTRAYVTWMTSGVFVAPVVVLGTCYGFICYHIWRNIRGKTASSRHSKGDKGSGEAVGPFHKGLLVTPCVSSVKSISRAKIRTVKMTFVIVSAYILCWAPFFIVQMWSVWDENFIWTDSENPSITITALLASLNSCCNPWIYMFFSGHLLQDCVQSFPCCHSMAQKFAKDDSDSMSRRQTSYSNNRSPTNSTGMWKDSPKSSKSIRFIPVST
T2 sequence (P48974 whole entry): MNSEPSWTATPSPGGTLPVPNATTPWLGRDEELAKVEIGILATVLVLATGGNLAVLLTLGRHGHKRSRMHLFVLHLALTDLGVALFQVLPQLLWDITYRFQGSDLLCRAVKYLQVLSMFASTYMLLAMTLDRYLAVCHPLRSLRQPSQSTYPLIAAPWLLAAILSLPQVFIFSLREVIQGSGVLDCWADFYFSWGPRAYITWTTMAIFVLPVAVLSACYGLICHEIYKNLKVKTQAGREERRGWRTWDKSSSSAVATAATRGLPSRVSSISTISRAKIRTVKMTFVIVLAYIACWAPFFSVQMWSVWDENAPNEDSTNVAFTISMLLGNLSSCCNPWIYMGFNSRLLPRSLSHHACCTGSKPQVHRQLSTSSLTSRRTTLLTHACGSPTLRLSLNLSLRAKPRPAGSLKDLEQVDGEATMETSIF
Outline: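 Crude membranes from male rat liver (V1 sites) competed with 1 nM [3H]AVP (80–90 Ci/mmol). Equilibrium 30 min, 30 °C, buffer 100 mM Tris-HCl, 5 mM MgCl2, 0.1% BSA, 50 μM PMSF, 50 μg/mL bacitracin, pH 8.0. 10 μM unlabeled AVP for nonspecific binding. Filtration through glass-fiber filters. IC50 from linear regression over seven concentrations.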

[3] = molecular target: Vasopressin V2 receptor (Rattus norvegicus, UniProt Q00788); assay: Inhibition of radioligand [3H]-AVP binding to the vasopressin V2 receptor in rat kidney tissue
Sequence of Vasopressin V2 receptor (Q00788 whole entry): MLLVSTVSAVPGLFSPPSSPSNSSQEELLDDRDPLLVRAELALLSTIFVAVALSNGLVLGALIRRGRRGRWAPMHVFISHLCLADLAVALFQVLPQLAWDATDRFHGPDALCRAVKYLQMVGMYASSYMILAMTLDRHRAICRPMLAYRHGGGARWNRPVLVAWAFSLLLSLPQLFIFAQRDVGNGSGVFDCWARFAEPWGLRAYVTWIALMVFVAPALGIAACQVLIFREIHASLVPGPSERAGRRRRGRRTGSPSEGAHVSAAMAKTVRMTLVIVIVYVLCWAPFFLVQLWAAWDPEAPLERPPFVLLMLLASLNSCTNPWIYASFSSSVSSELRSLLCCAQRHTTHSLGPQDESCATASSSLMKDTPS
Outline: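 [3H]AVP (80–90 Ci/mmol) at 2 nM competed on crude membranes from male rat kidney medulla (V2 sites). Equilibrium 30 min at 30 °C in 100 mM Tris-HCl, 5 mM MgCl2, 0.1% BSA, 50 μM PMSF, 50 μg/mL bacitracin, pH 8.0. Nonspecific binding with 10 μM unlabeled AVP. Glass-fiber filtration. IC50 by linear regression of % inhibition vs log concentration, seven concentrations.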

[4] = molecular target: T1, Oxytocin receptor; assay: ChEBML_145031
Description: Tested against rat uterine OT receptor

[5] = molecular target: T2, Vasopressin V1a/V1b receptor; assay: ChEBML_211079; description: as §1

`CC1(C)[C@@H]2CC[C@@]1(CS(=O)(=O)N1CCC3(CCc4ccccc43)CC1)[C@@H](n1c(O)c(Cc3cnc[nH]3)[nH]c1=O)C2` [3-[7,7-dimethyl-1-spiro[2,3-dihydro-1H-indene-1,4'-(hexahydropyridine)]-1-ylsulfonylmethyl-(1S,2S,4R)-bicyclo[2.2.1]hept-2-yl]-5-(1H-4-imidazolylmethyl)tetrahydro-1H-2,4-imidazoledione] was tested. Which IC50 [1] did it give?
Its IC50 is 13 nM.

And the IC50 [2]?
Its IC50 is 420 nM.

And the IC50 [3]?
The IC50 was 1500 nM.

What about the IC50 [4] of the same compound?
Its IC50 is 13 nM.

What about the IC50 [5] of the same compound?
Its IC50 is 420 nM.
